Data set [1] in a line: Selectivity index, ratio of IC50 for human HepG2 cells to IC50 for chloroquine-resistant Plasmodium falciparum RKL-9 schizont infected in RBC. As to conditions: read-out: Ratio IC50. It counts as toxicity. The procedure, abridged: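 HepG2 in RPMI 1640 with 10% FCS, 5 x 10^2 cells/well, serial dilutions (DMSO stocks) added after 1 h; 7 days at 37°C, 5% CO2; MTT 4 h, formazan in ethanol, absorbance 570 nm; IC50 by non-linear regression, one experiment in duplicate. Index = HepG2 IC50 / RKL-9 antiplasmodial IC50.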

Data set [2] in a line: Inhibition of beta-hematin formation assessed as reduction in acetate buffer-initiated hemozoin formation after 18 hrs by spectrophotometric method relative to control. The arrangement: concentration or dose not given beside the values. Conditions: concentration not given here. Put shortly: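 Colorimetric β-hematin assay after Ncokazi and Egan. Haemin chloride in DMSO, with compounds at 0.12–5 molar equivalents to haemin and DMSO as control. Reaction started with acetate buffer pH 5.0 and run 18 h at 37°C. Pellet then washed with DMSO to remove unreacted haematin. % inhibition computed from test versus control absorbance. Duplicate determinations.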

Data set [3] relates to Plasmodium falciparum. Put plainly: Antimalarial activity against chloroquine-sensitive Plasmodium falciparum MRC-2 schizont infected in RBC measured after 24 to 30 hrs hrs by giemsa staining based light microscopic method. The format is functional. The procedure, abridged:
(§1)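 Asynchronous cultures synchronised to rings with 5% aqueous sorbitol, other stages removed by centrifugation; parasitemia about 1% in fresh washed RBCs. Compounds dissolved in DMSO, diluted in RPMI-1640, tested at several concentrations in triplicate; drug-free wells as control. Incubation 37°C in CO2 for 24-30 h until schizont maturation; methanol-fixed Giemsa smears counted under oil immersion; % inhibition, IC50 by probit; n=2.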

In data set [4] the test system is Plasmodium falciparum. Put plainly: Antimalarial activity against chloroquine-resistant Plasmodium falciparum RKL-9 schizont infected in RBC measured after 24 to 30 hrs hrs by giemsa staining based light microscopic method. The format is functional. Put shortly: as §1
Data set [5] concerns HepG2. Put plainly: Cytotoxicity against human HepG2 cells assessed as reduction in cell viability after 7 days by MTT assay. The format is cell-based. As to conditions: HepG2, 168 h. The procedure, abridged:
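HepG2 cells maintained in RPMI 1640 with 10% FCS. Seeded at 5 x 10^2 cells per well and pre-incubated 1 h at 37°C, 5% CO2. Serial dilutions from DMSO stocks added, with medium and DMSO solvent controls. Cells incubated seven days, then MTT (5 mg/ml) added for 4 h. Formazan dissolved in ethanol, A570 read. IC50 by non-linear regression of % growth against log concentration.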
(Tetrazolium dyes change colour on reduction, which living cells bring about.)

Data set [6] deals with Staphylococcus aureus. In words: Antibacterial activity against Staphylococcus aureus MTCC 3160 after 24 hrs by broth microdilution method. The format is functional. As to conditions: MTCC 3160, 24 h. The procedure, abridged:
(§2)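 Broth microdilution per NCCLS in Mueller-Hinton broth, inoculum 5 x 10^5 CFU/ml. Compounds dissolved in DMSO, twofold serial dilutions made in sterile distilled water. Incubated at 35°C for 24 h. MIC (µg/ml) taken as the lowest concentration with no visible turbidity by unaided eye. Ciprofloxacin as positive control. Three replicates, mean ± SD.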

The test system of data set [7] is Bacillus subtilis. In words: Antibacterial activity against Bacillus subtilis MTCC 121 after 24 hrs by broth microdilution method. The format is functional. As to conditions: MTCC 121, 24 h. Put shortly: as §2
A general note: Broth dilution looks for growth in wells or tubes with falling amounts of substance.

Data set [8] relates to Escherichia coli. In words: Antibacterial activity against Escherichia coli MTCC 51 after 24 hrs by broth microdilution method. Conditions: MTCC 51, 24 h. The format is functional. The procedure, abridged:
as §2

Data set [9] has as its system Pseudomonas aeruginosa. In words: Antibacterial activity against Pseudomonas aeruginosa MTCC 741 after 24 hrs by broth microdilution method. The format is functional. As to conditions: MTCC 741, 24 h. The procedure, abridged:
as §2

For data set [10], the system named is Aspergillus niger. Put plainly: Antifungal activity against Aspergillus niger MTCC 8189 after 48 hrs by broth microdilution method. It counts as functional. Conditions: MTCC 8189, 48 h. Put shortly:
(§3)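 Fungi grown in Sabouraud liquid medium, inoculum 0.5–2.5 x 10^3 CFU/ml. Broth microdilution per NCCLS using twofold serial dilutions in sterile water from DMSO solutions. Incubated at 35°C for 48 h. MIC (µg/ml) was the lowest concentration with no visible growth by eye. Fluconazole as positive control. Mean ± SD of three replicates.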

Data set [11] concerns Candida albicans. Put plainly: Antifungal activity against Candida albicans MTCC 227 after 48 hrs by broth microdilution method. It counts as functional. Conditions: MTCC 227, 48 h. The procedure, abridged:
as §3

The inhibition is the share of the control response that was lost under treatment. What is called IC50 is the concentration needed to halve the response being measured. Usually MIC stands for the smallest concentration in the dilution series that meets the test's criterion for growth inhibition.

In brackets after ≈: the same amount, converted by molar mass.

For the compound `O=C(c1cccnc1)N1N=C(c2ccc(O)cc2)CC1c1ccc(Br)cc1` (stereo unspecified), the selectivity ratio in [1] was 60.5. Moreover, in data set [2], the inhibition was found to be 76%. Besides, the IC50 in [3] is 141 nM; in data set [4], 970 nM; in [5] it was 58700 nM. Also, the MIC in data set [6] came to 6.5 µg/mL (≈ 15.4 µM); in data set [7], 12.5 µg/mL (≈ 29.6 µM); in data set [8], 25 µg/mL (≈ 59.2 µM); in data set [9], 12.5 µg/mL (≈ 29.6 µM); in data set [10] it was 25 µg/mL (≈ 59.2 µM); in data set [11], 50 µg/mL (≈ 118 µM).

For the origin of these results see ChEMBL document CHEMBL3992561, “Synthesis of 1,3,5-trisubstituted pyrazolines as potential antimalarial and antimicrobial agents” (Bioorg Med Chem, 2017).
